Results: publication PMC3467149 (ACS medicinal chemistry letters, 2012)
Where two headings read alike, the source gives them in different places. Values belong to the molecule of their own block, whether it stands above or below them.

What was measured:
[1] = test system: LRRK2 Ser910/Ser935 phosphorylation; conditions: intraperitoneal doses of up to 100 mg/Kg; cited from earlier work
LRRK2 = LRRK2 (Mus musculus, UniProt Q5S006); experiment: KiNativ chemical proteomics of tissues from treated animals, LRRK2; type: in vivo; conditions: for LRRK2 target engagement (KiNativ): spleen
LRRK2, sequence (Q5S006 whole entry): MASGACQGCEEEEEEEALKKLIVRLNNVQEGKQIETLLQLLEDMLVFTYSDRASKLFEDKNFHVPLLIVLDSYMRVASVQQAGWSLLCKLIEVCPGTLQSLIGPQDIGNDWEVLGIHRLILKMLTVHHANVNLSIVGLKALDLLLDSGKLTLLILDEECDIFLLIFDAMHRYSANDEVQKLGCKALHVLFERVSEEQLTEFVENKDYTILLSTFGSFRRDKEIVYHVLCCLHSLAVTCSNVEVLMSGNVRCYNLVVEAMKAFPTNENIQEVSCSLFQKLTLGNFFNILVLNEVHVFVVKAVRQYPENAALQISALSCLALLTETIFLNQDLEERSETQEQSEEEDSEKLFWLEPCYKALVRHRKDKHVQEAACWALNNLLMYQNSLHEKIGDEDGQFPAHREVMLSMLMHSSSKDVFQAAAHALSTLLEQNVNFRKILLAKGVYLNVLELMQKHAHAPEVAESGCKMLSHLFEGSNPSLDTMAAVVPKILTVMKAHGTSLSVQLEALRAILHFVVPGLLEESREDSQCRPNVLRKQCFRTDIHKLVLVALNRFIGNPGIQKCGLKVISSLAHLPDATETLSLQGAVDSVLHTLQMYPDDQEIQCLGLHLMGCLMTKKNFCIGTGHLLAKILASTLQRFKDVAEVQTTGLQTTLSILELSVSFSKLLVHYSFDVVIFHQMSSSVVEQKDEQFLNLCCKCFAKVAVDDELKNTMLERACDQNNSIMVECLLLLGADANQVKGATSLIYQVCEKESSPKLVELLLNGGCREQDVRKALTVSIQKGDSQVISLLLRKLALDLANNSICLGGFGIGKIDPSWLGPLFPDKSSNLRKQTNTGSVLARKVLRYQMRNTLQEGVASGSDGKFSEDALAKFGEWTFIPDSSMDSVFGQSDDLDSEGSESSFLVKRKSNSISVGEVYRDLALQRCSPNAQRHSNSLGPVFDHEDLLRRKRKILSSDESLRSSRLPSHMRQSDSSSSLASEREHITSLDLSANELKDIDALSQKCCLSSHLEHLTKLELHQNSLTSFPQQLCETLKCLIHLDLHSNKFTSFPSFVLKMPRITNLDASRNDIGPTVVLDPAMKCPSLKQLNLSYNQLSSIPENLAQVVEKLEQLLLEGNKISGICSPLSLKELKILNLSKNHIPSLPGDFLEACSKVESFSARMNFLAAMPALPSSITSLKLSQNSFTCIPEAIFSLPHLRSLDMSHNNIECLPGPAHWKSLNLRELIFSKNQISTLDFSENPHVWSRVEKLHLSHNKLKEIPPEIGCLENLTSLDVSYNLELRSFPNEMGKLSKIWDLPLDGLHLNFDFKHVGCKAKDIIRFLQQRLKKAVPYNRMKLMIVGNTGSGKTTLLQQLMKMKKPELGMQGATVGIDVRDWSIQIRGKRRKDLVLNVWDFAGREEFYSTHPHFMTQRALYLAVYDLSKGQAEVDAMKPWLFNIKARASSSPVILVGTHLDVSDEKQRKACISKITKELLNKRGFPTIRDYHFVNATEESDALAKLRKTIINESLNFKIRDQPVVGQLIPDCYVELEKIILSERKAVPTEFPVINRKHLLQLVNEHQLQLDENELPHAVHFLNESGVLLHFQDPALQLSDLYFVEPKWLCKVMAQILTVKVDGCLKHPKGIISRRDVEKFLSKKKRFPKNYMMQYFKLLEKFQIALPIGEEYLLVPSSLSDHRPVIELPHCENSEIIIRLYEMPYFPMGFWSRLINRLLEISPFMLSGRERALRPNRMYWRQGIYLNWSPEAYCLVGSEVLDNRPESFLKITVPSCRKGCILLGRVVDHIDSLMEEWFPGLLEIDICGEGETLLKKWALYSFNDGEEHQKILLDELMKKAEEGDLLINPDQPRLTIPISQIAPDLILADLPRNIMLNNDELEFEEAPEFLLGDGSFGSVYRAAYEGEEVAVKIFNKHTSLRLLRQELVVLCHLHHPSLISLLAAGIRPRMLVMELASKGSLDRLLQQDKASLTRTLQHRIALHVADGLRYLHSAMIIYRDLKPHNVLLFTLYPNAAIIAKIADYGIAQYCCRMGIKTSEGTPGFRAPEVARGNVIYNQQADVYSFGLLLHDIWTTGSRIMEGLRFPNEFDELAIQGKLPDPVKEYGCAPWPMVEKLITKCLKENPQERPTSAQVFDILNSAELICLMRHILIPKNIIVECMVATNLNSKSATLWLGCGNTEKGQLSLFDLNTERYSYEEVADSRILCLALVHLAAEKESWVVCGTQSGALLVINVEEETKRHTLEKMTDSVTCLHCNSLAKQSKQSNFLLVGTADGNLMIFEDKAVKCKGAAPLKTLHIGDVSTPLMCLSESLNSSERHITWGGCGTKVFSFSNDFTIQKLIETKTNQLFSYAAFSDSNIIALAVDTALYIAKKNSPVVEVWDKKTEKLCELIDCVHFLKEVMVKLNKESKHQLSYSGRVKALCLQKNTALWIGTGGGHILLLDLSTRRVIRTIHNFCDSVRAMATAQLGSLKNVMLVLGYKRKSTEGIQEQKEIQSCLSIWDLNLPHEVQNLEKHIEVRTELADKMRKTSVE

[2] = biological target: T1, GST-LRRKT[A2016T] (1,326–2,527) (Homo sapiens, UniProt Q5S007, A2016T); experiment: Biochemical inhibition of GST-LRRK2[A2016T]; conditions: 20 µM Nictide, 100 µM ATP
T1 sequence (Q5S007 1326-2527 A2016T): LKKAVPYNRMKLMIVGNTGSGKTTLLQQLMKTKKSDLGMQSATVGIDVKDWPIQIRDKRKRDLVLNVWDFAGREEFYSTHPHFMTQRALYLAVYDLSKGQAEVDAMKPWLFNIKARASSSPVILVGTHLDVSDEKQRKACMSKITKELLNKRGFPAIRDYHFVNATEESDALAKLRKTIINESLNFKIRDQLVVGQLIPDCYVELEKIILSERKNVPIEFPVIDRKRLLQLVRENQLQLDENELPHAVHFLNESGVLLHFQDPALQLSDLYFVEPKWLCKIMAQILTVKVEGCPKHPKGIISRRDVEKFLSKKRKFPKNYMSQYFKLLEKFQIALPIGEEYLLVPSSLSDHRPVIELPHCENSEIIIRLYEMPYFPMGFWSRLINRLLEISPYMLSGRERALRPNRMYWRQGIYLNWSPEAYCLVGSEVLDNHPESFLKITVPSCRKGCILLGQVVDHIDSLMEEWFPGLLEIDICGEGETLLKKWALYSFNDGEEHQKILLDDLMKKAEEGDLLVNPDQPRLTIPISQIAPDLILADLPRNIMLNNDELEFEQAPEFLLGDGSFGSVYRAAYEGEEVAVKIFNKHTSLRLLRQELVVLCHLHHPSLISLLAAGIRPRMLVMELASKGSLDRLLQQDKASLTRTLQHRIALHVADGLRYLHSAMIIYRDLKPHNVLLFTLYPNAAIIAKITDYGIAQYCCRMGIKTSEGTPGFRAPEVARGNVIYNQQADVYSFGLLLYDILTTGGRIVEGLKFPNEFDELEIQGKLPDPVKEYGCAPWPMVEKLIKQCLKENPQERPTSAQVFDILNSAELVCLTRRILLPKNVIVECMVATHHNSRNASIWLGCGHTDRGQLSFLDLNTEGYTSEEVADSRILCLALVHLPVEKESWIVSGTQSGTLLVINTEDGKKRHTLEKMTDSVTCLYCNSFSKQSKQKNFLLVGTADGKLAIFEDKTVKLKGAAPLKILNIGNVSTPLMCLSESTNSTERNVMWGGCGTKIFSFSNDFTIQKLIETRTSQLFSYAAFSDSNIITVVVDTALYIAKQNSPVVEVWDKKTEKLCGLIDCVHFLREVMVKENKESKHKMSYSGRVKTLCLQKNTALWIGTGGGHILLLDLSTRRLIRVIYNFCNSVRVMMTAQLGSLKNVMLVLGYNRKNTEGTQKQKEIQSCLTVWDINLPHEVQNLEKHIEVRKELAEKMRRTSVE

panel of 451 kinases = experiment: KinomeScan analysis; type: binding; conditions: 1 µM
JNK1/2/3 = experiment: KiNativ chemical proteomics of tissues from treated animals, JNK1/2/3; type: in vivo, mouse
[3] = test system: GFP-LRRK2[G2019S+A2016T] in HEK293 cells; experiment: Ser910/Ser935 phosphorylation in HEK293 cells, GFP-LRRK2[G2019S+A2016T]; type: cell-based; conditions: 90 min
In short: (§1)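 HEK293 cells stably expressing the GFP-tagged LRRK2 mutant were treated with DMSO or increasing concentrations of test compound for 90 min. A reference LRRK2 inhibitor at 1 μM served as control. Cell lysates were immunoblotted for LRRK2 phospho-Ser910, phospho-Ser935 and total LRRK2.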

[4] = test system: >150 protein and lipid kinases; experiment: KiNativ chemical proteomics, other kinases of the panel; type: in vivo, mouse; conditions: any dose (3–100 mg/kg)
[5] = test system: GFP-LRRK2[A2016T] in HEK293 cells; experiment: Ser910/Ser935 phosphorylation in HEK293 cells, GFP-LRRK2[A2016T]; type: cell-based; conditions: 90 min
In short: as §1

TBK1 = biological target: T2, TBK1 (Mus musculus, UniProt Q9WUN2); experiment: KiNativ chemical proteomics of tissues from treated animals, TBK1; type: in vivo; conditions: read-out: TBK1 inhibition (KiNativ)
T2 sequence (Q9WUN2 1-729): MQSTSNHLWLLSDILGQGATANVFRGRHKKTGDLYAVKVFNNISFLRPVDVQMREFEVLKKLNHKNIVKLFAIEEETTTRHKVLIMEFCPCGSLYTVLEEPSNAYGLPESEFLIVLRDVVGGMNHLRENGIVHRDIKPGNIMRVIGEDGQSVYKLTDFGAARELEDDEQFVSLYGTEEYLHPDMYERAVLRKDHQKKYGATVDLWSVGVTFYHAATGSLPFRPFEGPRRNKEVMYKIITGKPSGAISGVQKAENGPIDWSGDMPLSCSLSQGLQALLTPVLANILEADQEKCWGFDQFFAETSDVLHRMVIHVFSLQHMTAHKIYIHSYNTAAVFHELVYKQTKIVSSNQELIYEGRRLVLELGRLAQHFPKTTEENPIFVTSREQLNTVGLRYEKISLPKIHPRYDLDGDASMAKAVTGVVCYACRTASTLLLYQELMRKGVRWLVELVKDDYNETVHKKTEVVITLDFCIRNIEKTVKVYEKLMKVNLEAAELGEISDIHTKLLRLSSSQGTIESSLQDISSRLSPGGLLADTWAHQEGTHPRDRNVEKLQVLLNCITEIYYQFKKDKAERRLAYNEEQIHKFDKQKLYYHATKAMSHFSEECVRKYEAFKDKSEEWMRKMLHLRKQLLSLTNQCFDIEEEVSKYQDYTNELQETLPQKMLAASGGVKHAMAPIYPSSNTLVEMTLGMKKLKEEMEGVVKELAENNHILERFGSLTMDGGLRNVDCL

[6] = test system: LRRK2 Ser910/Ser935 phosphorylation; type: in vivo, mouse
In short: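 Mice received the test compound intraperitoneally at 100, 50, 30 or 10 mg/kg. Brain, spleen and kidney were collected, and endogenous LRRK2 was resolved by SDS-PAGE. Blots were probed with phospho-specific antibodies to Ser910 and Ser935 and for total LRRK2, with quantitative analysis of the blots.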

Compound: COc1cc(N2CCOCC2)ccc1Nc1ncc(F)c(Nc2ccccc2NS(C)(=O)=O)n1 [CZC-25146]
- inhibition of phosphorylation of Ser910 and Ser935 of LRRK2 in mouse brain [1]: none of these compounds are capable of effectively inhibiting

- LRRK2 inhibition (KiNativ) (LRRK2; brain, 100 mg/kg): no LRRK2 inhibition
- effect of the A2016T mutation on inhibition [2]: dramatic resistance
Compound: COc1cc(C(=O)N2CCC(N3CCN(C)CC3)CC2)ccc1Nc1ncc2c(n1)N(C)c1ccccc1C(=O)N2C [LRRK2-IN-1, reference compound]
- inhibition of phosphorylation of Ser910 and Ser935 of LRRK2 in mouse brain [1]: none of these compounds are capable of effectively inhibiting

Compound: COc1cc(N2CCC(N3CCN(C)CC3)CC2)ccc1Nc1ncc(Cl)c(Nc2ccccc2S(=O)(=O)C(C)C)n1 [TAE684]
- inhibition of phosphorylation of Ser910 and Ser935 of LRRK2 in mouse brain [1]: none of these compounds are capable of effectively inhibiting

- LRRK2 target engagement (KiNativ) (LRRK2; 10 mg/kg): 80–90%
- LRRK2 target engagement (KiNativ) (LRRK2; 30–100 mg/kg): greater than 90%
- inhibition at 50 mg/kg (TBK1): 35 to 40%
- inhibition at 100 mg/kg (TBK1): 35 to 40%
Compound: CNc1nc(Nc2ccc(C(=O)N3CCOCC3)cc2OC)ncc1Cl [Compound 4]
- interactions detected in KinomeScan (panel of 451 kinases): no interactions detected with kinases other than G2019S LRRK2 with the exception of one mutant form of c-Kit (L576P)
- JNK1/2/3 inhibition (KiNativ) (JNK1/2/3; 50 mg/kg): 35–40%
- JNK1/2/3 inhibition (KiNativ) (JNK1/2/3; 100 mg/kg): 35–40%
- concentration inducing dephosphorylation of Ser910 and Ser935 [3]: 1 to 3 µM
- inhibition of kinases other than LRRK2 (KiNativ) [4]: ≤ 50%
- concentration inducing dephosphorylation of Ser910 and Ser935 [5]: 1 to 3 µM
- lowest dose inhibiting Ser910 and Ser935 phosphorylation in mouse brain ([6]; mouse brain, intraperitoneal delivery): 50 mg/kg
- inhibition of LRRK2 Ser910/Ser935 phosphorylation in brain ([6]; mouse, intraperitoneal 10 mg/kg): partial inhibition
- inhibition of LRRK2 Ser910/Ser935 phosphorylation in brain ([6]; mouse, intraperitoneal 30 mg/kg): partial inhibition
- inhibition of LRRK2 Ser910/Ser935 phosphorylation in tissues ([6]; mouse, intraperitoneal 50 mg/kg, all tissues): near complete inhibition
- dephosphorylation of Ser910 and Ser935 of LRRK2 in tissues ([6]; mouse, intraperitoneal 100 mg/kg, kidney, spleen and brain): near complete dephosphorylation
- effect of the A2016T mutation on inhibition [2]: maintains inhibition of the A2016T mutation
